For one data set, the system named is K562. The data set is described as follows: Cytotoxicity against human K562 cells. Type of data set: functional, cell-based.
Data set [1] in a line: Metabolic stability in mouse liver microsomes after 30 mins by LC-MS/MS analysis. Type of data set: ADME, Microsome. Conditions: read-out: Stability. A digest of the protocol:
(§1)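 Compounds were incubated with mouse or human liver microsomal preparation for 30 min at 37 °C. The reaction was stopped with CH3CN. Unmetabolized compound was quantified by LC-MS/MS in MRM mode and reported as percent remaining. Replicates n ≥ 2, mean values given.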

Data set [2] is described as follows: Metabolic stability in human liver microsomes after 30 mins by LC-MS/MS analysis. It counts as ADME, Microsome. Conditions: read-out: Stability. An outline of the steps:
as §1

Another data set concerns A549. Put plainly: Cytotoxicity against human A549 cells. It counts as functional, cell-based.
For the next data set, the target named is Histone deacetylase. The data set is described as follows: Inhibition of HDAC in human Hela cell nuclear extract after 15 mins. Type of data set: protein assay.
The subject of the next data set is HCT-116. The data set is described as follows: Cytotoxicity against human HCT116 cells. It counts as functional, cell-based.
The nature of data set [3]: Terminal half life in CD1 mouse at 5 mg/kg, iv and 15 mg/kg, po. It counts as ADME, organism-based. The conditions noted are these: in vivo, read-out: beta t1/2 (converted). A digest of the protocol:
(§2)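 CD-1 mice got single doses of 5 mg/kg iv or 15 mg/kg orally. The iv vehicle was water with 3% DMSO and 9.7% encapsin. The oral vehicle was water with 5% DMSO and 9.5% encapsin. Plasma PK parameters were calculated, including AUC0–∞, clearance, half-life, Vss, cmax and oral bioavailability.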

A short description of data set [4]: Clearance in CD1 mouse at 5 mg/kg, iv and 15 mg/kg, po. The conditions noted are these: in vivo. It counts as ADME, organism-based. A digest of the protocol: as §2
A short description of data set [5]: Cmax in CD1 mouse at 5 mg/kg, iv. Type of data set: ADME, organism-based. Also noted: dose 5 mg/kg, route intravenous. Conditions: in vivo. A digest of the protocol: as §2
Data set [6] is described as follows: Tmax in CD1 mouse at 5 mg/kg, iv and 15 mg/kg, po. Type of data set: ADME, organism-based. Conditions: in vivo. A digest of the protocol:
as §2

Data set [7] can be described thus: AUC (0 to infinity) in CD1 mouse at 15 mg/kg, po. It counts as ADME, organism-based. More on the design: time infinity, dose 15 mg/kg, route oral. Conditions: plasma. A digest of the protocol:
as §2

In data set [8] the target is T1, Voltage-gated inwardly rectifying potassium channel KCNH2 (Homo sapiens, UniProt Q12809). The data set is described as follows: Inhibition of human ERG channel.
T1 sequence (Q12809 whole entry): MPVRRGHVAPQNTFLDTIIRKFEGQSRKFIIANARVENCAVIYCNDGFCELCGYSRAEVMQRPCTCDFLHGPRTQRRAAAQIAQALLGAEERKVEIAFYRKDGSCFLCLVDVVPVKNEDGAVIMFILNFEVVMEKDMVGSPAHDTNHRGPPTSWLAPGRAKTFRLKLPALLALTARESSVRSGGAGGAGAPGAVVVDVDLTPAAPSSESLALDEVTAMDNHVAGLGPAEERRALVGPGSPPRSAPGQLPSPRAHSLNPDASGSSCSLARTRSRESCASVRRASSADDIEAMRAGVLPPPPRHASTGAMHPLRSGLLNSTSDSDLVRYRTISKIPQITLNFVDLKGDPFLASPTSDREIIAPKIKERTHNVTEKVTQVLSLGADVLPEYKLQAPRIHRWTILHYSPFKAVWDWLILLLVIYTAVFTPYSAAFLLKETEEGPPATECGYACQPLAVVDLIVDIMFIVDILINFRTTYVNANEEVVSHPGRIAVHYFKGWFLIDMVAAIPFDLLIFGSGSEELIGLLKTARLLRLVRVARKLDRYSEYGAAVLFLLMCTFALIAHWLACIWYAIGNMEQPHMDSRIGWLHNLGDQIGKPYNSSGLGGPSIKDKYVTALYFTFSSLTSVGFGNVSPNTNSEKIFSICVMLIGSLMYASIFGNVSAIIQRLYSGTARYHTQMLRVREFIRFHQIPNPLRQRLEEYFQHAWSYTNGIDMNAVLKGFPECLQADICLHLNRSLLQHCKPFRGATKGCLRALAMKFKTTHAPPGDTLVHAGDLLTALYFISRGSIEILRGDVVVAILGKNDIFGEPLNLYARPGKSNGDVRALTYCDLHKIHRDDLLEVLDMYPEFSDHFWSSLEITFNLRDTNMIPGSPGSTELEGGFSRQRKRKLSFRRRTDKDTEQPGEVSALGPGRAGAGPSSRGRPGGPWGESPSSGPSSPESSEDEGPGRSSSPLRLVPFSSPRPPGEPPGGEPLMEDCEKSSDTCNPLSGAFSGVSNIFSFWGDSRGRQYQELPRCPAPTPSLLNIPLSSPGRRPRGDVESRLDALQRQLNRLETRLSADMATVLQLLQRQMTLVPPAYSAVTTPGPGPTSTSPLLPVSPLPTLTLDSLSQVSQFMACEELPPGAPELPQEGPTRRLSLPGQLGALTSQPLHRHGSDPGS
Data set [9] can be described thus: Volume of distribution at steady state in CD1 mouse at 5 mg/kg, iv and 15 mg/kg, po. Type of data set: ADME, organism-based. Conditions: in vivo, read-out: Vdss. A digest of the protocol:
as §2

The nature of data set [10]: Oral bioavailability in CD1 mouse at 15 mg/kg. The conditions noted are these: in vivo.
Data set [11] can be described thus: AUC (0 to infinity) in CD1 mouse at 5 mg/kg, iv. Type of data set: ADME, organism-based. Conditions: plasma. Also noted: time infinity, dose 5 mg/kg, route intravenous. A digest of the protocol: as §2
Data set [12] is described as follows: Solubility of the compound at pH 7.4. Type of data set: physicochemical. The conditions noted are these: buffer.
Data set [13] in a line: Cmax in CD1 mouse at 15 mg/kg, po. Conditions: CD1, mouse, in vivo.
Another data set has as its target Histone deacetylase 2 (Homo sapiens, UniProt Q92769). The data set is described as follows: Inhibition of HDAC2 (unknown origin).
The target in data set [14] is T2, Protein deacetylase HDAC6 (Homo sapiens, UniProt Q9UBN7).
T2 sequence (Q9UBN7 whole entry): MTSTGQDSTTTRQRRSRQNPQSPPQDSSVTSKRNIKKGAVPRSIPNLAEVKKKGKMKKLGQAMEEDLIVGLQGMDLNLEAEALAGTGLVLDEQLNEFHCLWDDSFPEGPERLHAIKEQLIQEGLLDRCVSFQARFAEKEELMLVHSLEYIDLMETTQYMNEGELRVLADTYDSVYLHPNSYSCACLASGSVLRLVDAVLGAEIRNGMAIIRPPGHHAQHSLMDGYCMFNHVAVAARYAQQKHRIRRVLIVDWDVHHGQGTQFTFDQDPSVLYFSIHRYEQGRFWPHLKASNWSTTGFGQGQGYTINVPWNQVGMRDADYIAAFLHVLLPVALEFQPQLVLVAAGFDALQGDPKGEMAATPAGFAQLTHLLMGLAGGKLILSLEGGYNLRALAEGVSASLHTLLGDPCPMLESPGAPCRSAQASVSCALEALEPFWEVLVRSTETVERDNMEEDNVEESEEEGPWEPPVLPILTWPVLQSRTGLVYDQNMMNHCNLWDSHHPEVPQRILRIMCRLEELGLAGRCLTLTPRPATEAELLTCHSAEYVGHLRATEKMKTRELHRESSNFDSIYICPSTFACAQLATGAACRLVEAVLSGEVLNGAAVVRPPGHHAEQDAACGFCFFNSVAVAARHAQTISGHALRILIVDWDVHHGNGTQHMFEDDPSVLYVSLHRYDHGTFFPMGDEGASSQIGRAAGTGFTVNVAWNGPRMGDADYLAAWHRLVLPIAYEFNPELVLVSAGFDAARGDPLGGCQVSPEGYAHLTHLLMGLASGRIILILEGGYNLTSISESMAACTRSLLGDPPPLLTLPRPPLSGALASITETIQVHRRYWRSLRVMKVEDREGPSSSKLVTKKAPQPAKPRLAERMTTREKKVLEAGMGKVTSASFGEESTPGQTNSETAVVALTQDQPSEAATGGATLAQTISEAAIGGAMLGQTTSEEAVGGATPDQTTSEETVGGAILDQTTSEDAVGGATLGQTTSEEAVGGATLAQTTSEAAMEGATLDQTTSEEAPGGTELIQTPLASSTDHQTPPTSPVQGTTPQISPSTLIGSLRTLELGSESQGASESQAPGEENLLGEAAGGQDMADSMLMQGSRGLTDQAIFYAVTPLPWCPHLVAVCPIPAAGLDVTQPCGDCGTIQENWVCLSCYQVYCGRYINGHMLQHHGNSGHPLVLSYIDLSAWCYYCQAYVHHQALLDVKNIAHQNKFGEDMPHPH
Put plainly: Inhibition of HDAC6 (unknown origin).

The next data set deals with Histone deacetylase 3 (Homo sapiens, UniProt O15379). Put plainly: Inhibition of HDAC3 (unknown origin).
Histone deacetylase 3, sequence (O15379 whole entry): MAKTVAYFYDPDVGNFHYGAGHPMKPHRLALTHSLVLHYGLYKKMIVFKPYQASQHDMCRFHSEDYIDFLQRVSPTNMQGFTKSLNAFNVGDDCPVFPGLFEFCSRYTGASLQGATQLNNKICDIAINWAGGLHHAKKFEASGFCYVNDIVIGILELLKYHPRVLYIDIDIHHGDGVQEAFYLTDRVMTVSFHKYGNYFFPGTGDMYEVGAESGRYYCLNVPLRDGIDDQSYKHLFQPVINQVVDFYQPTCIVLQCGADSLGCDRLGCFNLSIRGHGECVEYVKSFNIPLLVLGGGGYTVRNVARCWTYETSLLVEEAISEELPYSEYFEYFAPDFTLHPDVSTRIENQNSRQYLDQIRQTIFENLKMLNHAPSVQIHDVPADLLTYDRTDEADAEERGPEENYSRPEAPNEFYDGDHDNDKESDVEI
Data set [15] concerns the target T1, Voltage-gated inwardly rectifying potassium channel KCNH2. The data set is described as follows: Displacement of [3H]astemizole from human ERG channel transfected in HEK293 cells after 60 mins by liquid scintillation counting analysis. It counts as cell-based.

SMILES strings stand for the structures. pIC50: −log10 of the molar value.

Histone deacetylase 2, sequence (Q92769 whole entry): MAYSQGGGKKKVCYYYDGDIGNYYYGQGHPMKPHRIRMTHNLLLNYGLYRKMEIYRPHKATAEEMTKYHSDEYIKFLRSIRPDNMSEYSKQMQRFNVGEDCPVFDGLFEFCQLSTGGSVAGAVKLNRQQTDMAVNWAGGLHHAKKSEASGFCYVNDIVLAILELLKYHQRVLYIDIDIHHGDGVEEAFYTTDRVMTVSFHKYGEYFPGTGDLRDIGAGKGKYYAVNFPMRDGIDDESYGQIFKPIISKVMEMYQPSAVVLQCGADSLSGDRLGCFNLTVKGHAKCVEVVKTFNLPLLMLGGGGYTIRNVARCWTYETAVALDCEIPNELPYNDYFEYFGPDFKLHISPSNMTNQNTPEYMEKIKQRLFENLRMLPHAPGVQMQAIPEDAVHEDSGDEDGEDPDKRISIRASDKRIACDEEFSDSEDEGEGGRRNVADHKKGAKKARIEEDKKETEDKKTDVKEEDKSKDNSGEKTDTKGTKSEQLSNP

On to `O=C(/C=C/c1ccc2c(c1)C(=O)NC1(CCN(CCc3ccccc3)CC1)O2)NO`, for which the pIC50 in the data set with K562 was 6.31; with A549, 5.85; in the data set with HCT-116, 6.33. For the same molecule, the remaining at 0.5 h in data set [1] worked out at 46%; in [2], 68%. For the same molecule, the IC50 against Histone deacetylase turned out to be 91 nM.

For the molecule `O=C(/C=C/c1ccc2c(c1)C(=O)N(Cc1ccccc1)C1(CCN(Cc3ccccc3)CC1)O2)NO`, the pIC50 in the data set with K562 is 5.76; with A549 it was 5.58; in the data set with HCT-116, 5.73. On Histone deacetylase, this molecule showed an IC50 of 540 nM.

On to `O=C(/C=C/c1ccc2c(c1)C(=O)N(Cc1ccccc1)C1(CCNCC1)O2)NO`, for which the pIC50 was 5.82 in the data set on K562, 5.50 with A549 and 6.07 with HCT-116. The molecule further came in with an IC50 against Histone deacetylase of 59 nM.

Consider `O=C(/C=C/c1ccc2c(c1)C(=O)NC1(CCNCC1)O2)NO`, for which the results for the pIC50 with K562, with A549 and in the data set on HCT-116 were 5.05, 5.32 and 5.16, respectively. This molecule came in with an IC50 at Histone deacetylase of 78 nM.

`CN1C(=O)c2cc(/C=C/C(=O)NO)ccc2OC12CCN(Cc1ccccc1)CC2`: the figures for the pIC50 with K562, with A549 and with HCT-116 were 5.88, 5.65 and 6.01, respectively. In addition, the IC50 at Histone deacetylase was found to be 136 nM.

With `O=C(/C=C/c1ccc2c(c1)C(=O)NC1(CCN(Cc3ccc(F)cc3)CC1)O2)NO`, the pIC50 with K562 was 6.02; with A549, 5.78; with HCT-116 it was 6.30. Further, in [3], the half-life was 414 min. The same molecule had a clearance in data set [4] of 44.3 mL/min/kg. Further, the Cmax in [5] came to 13 µM; in data set [13], 5.05 µM. For the same molecule, in data set [6], the Tmax is 5 min. The AUC(0-inf) in data set [7] was 1980 ng·h/mL; in [11], 1880 ng·h/mL. Moreover, in [8], the “inhibition (INH)” value was determined as 70%. Moreover, the Vd in data set [9] was 3.1 L/kg. The figures for the remaining at 0.5 h in data set [1] and in data set [2] were 98% and 71%, respectively. Further, the bioavailability in data set [10] worked out at 35%. This molecule also showed an IC50 against Histone deacetylase of 103 nM. The same molecule came in with a solubility in [12] greater than 200 µM.

Take `CN1CCC2(CC1)Oc1ccc(/C=C/C(=O)NO)cc1C(=O)N2C`: the pIC50 in the data set with K562 is 5.77; in the data set on A549 it was 5.45; in the data set on HCT-116, 5.85. This molecule also came in with an IC50 at Histone deacetylase of 527 nM.

For `O=C(/C=C/c1ccc2c(c1)C(=O)N(Cc1ccccc1)C1(CCN(CCc3ccccc3)CC1)O2)NO`, the values for the pIC50 in the data set with K562, in the data set on A549 and in the data set with HCT-116 were 5.90, 5.82 and 5.78, respectively. The molecule also came in with an IC50 against Histone deacetylase of 645 nM.

As for `CN1C(=O)c2cc(/C=C/C(=O)NO)ccc2OC12CCN(CCc1ccccc1)CC2`, the pIC50 in the data set with K562 is 6.10; with A549, 5.59; in the data set on HCT-116 it was 5.97. Besides, the IC50 on Histone deacetylase turned out to be 258 nM.

On to `O=C(/C=C/c1ccc2c(c1)C(=O)CC1(CCN(CCc3ccccc3)CC1)O2)NO`, for which the pIC50 against Histone deacetylase 2 was 6.72; in the data set with K562, 6.74; in data set [14], 6.80; in the data set with A549, 6.26; on Histone deacetylase 3, 6.89; in the data set on HCT-116, 6.70. For the same molecule, the clearance in data set [4] is 79.8 mL/min/kg. Besides, the highest concentration (Cmax) in [5] came to 6.34 µM; in [13] it was 2.49 µM. Further, the Tmax in data set [6] was 15 min. In addition, the AUC(0-inf) came to 1600 ng·h/mL in [7] and 1040 ng·h/mL in data set [11]. In data set [9], the Vd amounted to 8.6 L/kg. Further, the bioavailability in [10] came out at 51.1%. This molecule came in with an IC50 against Histone deacetylase of 113 nM.

As to `CN1CCC2(CC1)Oc1ccc(/C=C/C(=O)NO)cc1C(=O)N2Cc1ccccc1`, the pIC50 with K562 was 6.44; with A549, 6.04; with HCT-116 it was 6.49. Also, the remaining at 0.5 h in [1] was 19%; in [2], 53%. On Histone deacetylase, this molecule yielded an IC50 of 174 nM.

As for `O=C(/C=C/c1ccc2c(c1)C(=O)N(Cc1ccccc1)C1(CCN(Cc3ccc(F)cc3)CC1)O2)NO`, the results for the pIC50 in the data set on K562, in the data set on A549 and in the data set with HCT-116 were 5.80, 5.52 and 5.69, respectively. At Histone deacetylase, this molecule registered an IC50 of 667 nM.

Take `CN1C(=O)c2cc(/C=C/C(=O)NO)ccc2OC12CCN(Cc1ccc(F)cc1)CC2`: the pIC50 in the data set with K562 is 6.13; in the data set with A549, 5.68; in the data set on HCT-116 it was 6.07. Moreover, the remaining at 0.5 h in data set [1] is 39%; in [2], 60%. Moreover, the IC50 against Histone deacetylase worked out at 137 nM.

Regarding `CN1CCC2(CC1)NC(=O)c1cc(/C=C/C(=O)NO)ccc1O2`, the figures for the pIC50 in the data set on K562, in the data set on A549 and with HCT-116 were 5.83, 5.57 and 6.05, respectively. Also, the IC50 at Histone deacetylase is 99 nM.

As for `O=C(/C=C/c1ccc2c(c1)C(=O)CC1(CCN(Cc3ccc(F)cc3)CC1)O2)NO`, the pIC50 against Histone deacetylase 2 was 6.51; in the data set on K562, 6.17; in data set [14], 6.72; in the data set on A549, 5.88; against Histone deacetylase 3 it was 7.05; with HCT-116 it was 6.11. Besides, the pIC50 in data set [15] is 5.62. For the same molecule, the clearance in [4] is 55.8 mL/min/kg. In addition, the Cmax in data set [5] is 11 µM; in data set [13], 1.83 µM. Further, in data set [6], the Tmax is 15 min. In addition, the AUC(0-inf) is 1240 ng·h/mL in [7] and 1490 ng·h/mL in [11]. In data set [9], the Vd turned out to be 5.9 L/kg. Further, in [10], the bioavailability came out at 27.6%. For the same molecule, the IC50 against Histone deacetylase is 108 nM.

Regarding `CN1C(=O)c2cc(/C=C/C(=O)NO)ccc2OC12CCNCC2`, the pIC50 with K562 was 4.85; with A549, 4.75; in the data set on HCT-116 it was 4.92. The IC50 against Histone deacetylase was found to be 204 nM.

The values above are taken from ChEMBL document CHEMBL2390828, “Synthesis and biological characterization of spiro[2H-(1,3)-benzoxazine-2,4'-piperidine] based histone deacetylase inhibitors” (Eur J Med Chem, 2013).
